Data from ChEMBL document CHEMBL1122848, “5-(Haloalkyl)-2'-deoxyuridines: a novel type of potent antiviral nucleoside analogue” (1985).
In brackets after ≈: the same amount, converted by molar mass.

Experiments:
[1] = tested on: Mus musculus; assay: In vivo evaluation for the percent survivors in systemic HSV-1 infection of Mice administered through oral route at a dose 25 mg/kg per day; type: functional
Method in brief: (§1)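 Systemic infection model in hairless (hr/hr) mice weighing 18–20 g, twelve per group. Mice were inoculated i.p. with HSV-1 (Brand) at 2 × 10⁵ PFU/0.2 mL per mouse. Compound was given twice a day i.p. or by oral gavage at the stated daily dose. Read-out was percent survivors.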

[2] = tested on: Mus musculus; assay: In vivo evaluation for the percent survivors in systemic HSV-1 infection of Mice administered through oral route at a dose 50 mg/kg per day; type: functional; method in brief: as §1
[3] = tested on: Mus musculus; assay: In vivo evaluation for the percent survivors in systemic HSV-1 infection of Mice administered intraperitoneally at a dose 10 mg/kg per day; type: functional; conditions: route intraperitoneal; method in brief: as §1
[4] = tested on: Mus musculus; assay: Effect of delayed treatment on mortality of systemically infected mice at 25 mg/kg per day administered through oral route after 72 hr of start of treatment; type: functional
Method in brief: (§2)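 Hairless (hr/hr) mice, 18–20 g, ten per group, inoculated intraperitoneally with HSV-1 strain Brand at 2 × 10⁵ PFU/0.2 mL per mouse. Dosing was 25 mg/kg per day, given twice daily either intraperitoneally or orally by gavage. Treatment started at 3, 24, 48 or 72 h post-infection. Read-out was percent survivors.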

[5] = tested on: Mus musculus; assay: Effect of delayed treatment on mortality of systemically infected mice at 25 mg/kg per day administered Intraperitoneally after 3 hr of start of treatment; type: functional; conditions: route intraperitoneal; method in brief: as §2
[6] = tested on: Mus musculus; assay: Effect of delayed treatment on mortality of systemically infected mice at 25 mg/kg per day administered Intraperitoneally after 72 hr of start of treatment; type: functional; conditions: route intraperitoneal; method in brief: as §2
[7] = tested on: Mus musculus; assay: Effect of delayed treatment on mortality of systemically infected mice at 25 mg/kg per day administered through oral route after 48 hr of start of treatment; type: functional; method in brief: as §2
[8] = tested on: Mus musculus; assay: In vivo evaluation for the percent survivors in systemic HSV-1 infection of Mice administered intraperitoneally at a dose 50 mg/kg per day; type: functional; conditions: route intraperitoneal; method in brief: as §1
[9] = tested on: Mus musculus; assay: In vivo evaluation for the percent survivors in systemic HSV-1 infection of Mice administered intraperitoneally at a dose 25 mg/kg per day; type: functional; conditions: route intraperitoneal; method in brief: as §1
[10] = tested on: Human alphaherpesvirus 2; assay: Minimum inhibitory concentration against HSV-2.; type: functional
Method in brief: (§3)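 CPE-inhibition assay in HEp-2 cells. Compound was serially diluted 3-fold in E-MEM, then virus (HSV-1 Brand or HSV-2 K979) and a cell suspension in E-MEM plus 15% FCS were added together. Virus input gave 90–100% CPE in infected controls after 3 days. Plates were then fixed and stained, and CPE was scored.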

[11] = tested on: Mus musculus; assay: In vivo evaluation for the percent survivors in systemic HSV-1 infection of Mice administered intraperitoneally at a dose 1 mg/kg per day; type: functional; conditions: route intraperitoneal; method in brief: as §1
[12] = tested on: Mus musculus; assay: In vivo evaluation for the percent survivors in systemic HSV-1 infection of Mice administered intraperitoneally at a dose 5 mg/kg per day; type: functional; conditions: route intraperitoneal; method in brief: as §1
[13] = tested on: Mus musculus; assay: In vivo evaluation for the percent survivors in systemic HSV-1 infection of Mice administered through oral route at a dose 5 mg/kg per day; type: functional; method in brief: as §1
[14] = tested on: Mus musculus; assay: Effect of delayed treatment on mortality of systemically infected mice at 25 mg/kg per day administered Intraperitoneally after 48 hr of start of treatment; type: functional; conditions: route intraperitoneal; method in brief: as §2
[15] = tested on: Human alphaherpesvirus 1; assay: Minimum inhibitory concentration against HSV-1.; type: functional; method in brief: as §3
[16] = tested on: Mus musculus; assay: Effect of delayed treatment on mortality of systemically infected mice at 25 mg/kg per day administered through oral route after 24 hr of start of treatment; type: functional; method in brief: as §2
[17] = tested on: Mus musculus; assay: Effect of delayed treatment on mortality of systemically infected mice at 25 mg/kg per day administered through oral route after 3 hr of start of treatment; type: functional; method in brief: as §2
[18] = tested on: Mus musculus; assay: Effect of delayed treatment on mortality of systemically infected mice at 25 mg/kg per day administered Intraperitoneally after 24 hr of start of treatment; type: functional; conditions: route intraperitoneal; method in brief: as §2
[19] = tested on: Mus musculus; assay: In vivo evaluation for the percent survivors in systemic HSV-1 infection of Mice administered through oral route at a dose 2.5 mg/kg per day; type: functional; method in brief: as §1
[20] = tested on: HEp-2; assay: Minimum toxic effect against HEp-2 cells.; type: functional, Homo sapiens
Method in brief: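 Uninfected HEp-2 cells were exposed to 3-fold serial dilutions of compound in E-MEM with FCS, run alongside the CPE assay. Cell density was set to reach a monolayer in 1–2 days. Plates were fixed and stained at 3 days. MTC is the lowest concentration causing visible toxic effects.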

[21] = tested on: Mus musculus; assay: In vivo evaluation for the percent survivors in systemic HSV-1 infection of Mice administered intraperitoneally at a dose 100 mg/kg per day; type: functional; conditions: route intraperitoneal; method in brief: as §1
[22] = tested on: Mus musculus; assay: In vivo evaluation for the percent survivors in systemic HSV-1 infection of Mice administered through at a dose 25 mg/kg per day; type: functional; method in brief: as §1
[23] = tested on: Mus musculus; assay: In vivo evaluation for the percent survivors in systemic HSV-1 infection of Mice administered through intraperitoneal at a dose 100 mg/kg per day; type: functional; method in brief: as §1
[24] = tested on: Mus musculus; assay: In vivo evaluation for the percent survivors in systemic HSV-1 infection of Mice administered through intraperitoneal at a dose 1 mg/kg per day; type: functional; method in brief: as §1
[25] = tested on: Mus musculus; assay: In vivo evaluation for the percent survivors in systemic HSV-1 infection of Mice administered through intraperitoneal at a dose 50 mg/kg per day; type: functional; method in brief: as §1
[26] = tested on: Mus musculus; assay: In vivo evaluation for the percent survivors in systemic HSV-1 infection of Mice administered through intraperitoneal at a dose 5 mg/kg per day; type: functional; method in brief: as §1
[27] = tested on: Mus musculus; assay: In vivo evaluation for the percent survivors in systemic HSV-1 infection of Mice administered through intraperitoneal at a dose 10 mg/kg per day; type: functional; method in brief: as §1

| Compound | MIC [10] [µg/mL] | MIC [15] [µg/mL] | MTC [20] [µg/mL] | other results |
| --- | --- | --- | --- | --- |
| O=c1[nH]c(=O)n([C@H]2C[C@H](O)[C@@H](CO)O2)cc1CCCl | 3 (≈ 10.3 µM) | 0.03 (≈ 0.103 µM) | 330 | Survivors [1]: 100%; Survivors [2]: 100%; Survivors [3]: 91%; Survivors [4]: 70%; Survivors [5]: 100%; Survivors [6]: 60%; Survivors [7]: 100%; Survivors [8]: 92%; Survivors [9]: 83%; Survivors [11]: 75%; Survivors [12]: 92%; Survivors [13]: 67%; Survivors [14]: 80%; Survivors [16]: 90%; Survivors [17]: 80%; Survivors [18]: 100%; Survivors [19]: 82%; Survivors [21]: 100% |
| O=c1[nH]c(=O)n([C@@H]2C[C@H](O)[C@@H](CO)O2)cc1CCCl | 100 (≈ 344 µM) | 3 (≈ 10.3 µM) | 100 |  |
| O=c1[nH]c(=O)n([C@@H]2C[C@H](O)[C@@H](CO)O2)cc1CCBr | > 100 | 3 (≈ 8.95 µM) | 330 |  |
| O=c1[nH]c(=O)n([C@H]2C[C@H](O)[C@@H](CO)O2)cc1CCBr | 100 (≈ 298 µM) | 3 (≈ 8.95 µM) | 100 |  |
| O=c1[nH]c(=O)n([C@H]2C[C@H](O)[C@@H](CO)O2)cc1CCCCl | 30 (≈ 98.4 µM) | 0.3 (≈ 0.984 µM) | 100 |  |
| COC(=O)/C=C/c1cn([C@H]2C[C@H](O)[C@@H](CO)O2)c(=O)[nH]c1=O | 30 (≈ 96.1 µM) | 0.3 (≈ 0.961 µM) | 100 |  |
| O=c1nc2c(cn1[C@H]1C[C@H](O)[C@@H](CO)O1)CCO2 | > 100 | > 100 | 330 |  |
| O=c1[nH]c(=O)n([C@H]2C[C@H](O)[C@@H](CO)O2)cc1CCO | 100 (≈ 367 µM) | 100 (≈ 367 µM) | 330 |  |
| O=c1[nH]c(=O)n([C@H]2C[C@H](O)[C@@H](CO)O2)cc1CCI | 30 (≈ 78.5 µM) | 1 (≈ 2.62 µM) | 330 |  |
| O=c1[nH]c(=O)n([C@H]2C[C@H](O)[C@@H](CO)O2)cc1CCCO | > 100 | > 100 | 330 |  |
| O=c1[nH]c(=O)n(C2CC(O)C(CCl)O2)cc1CCCCl (stereo not given) | > 100 | > 100 | 330 |  |
| O=c1[nH]c(=O)n(C2CC(O)C(CCl)O2)cc1CCCl (stereo not given) | > 100 | 100 (≈ 323 µM) | 330 |  |
| O=c1[nH]c(=O)n(C2CC(O)C(CBr)O2)cc1CCBr (stereo not given) | 100 (≈ 251 µM) | 30 (≈ 75.4 µM) | 330 |  |
| O=c1[nH]c(=O)n(C2CC(O)C(CI)O2)cc1CCI (stereo not given) | > 100 | 30 (≈ 61 µM) | 100 |  |
| Nc1nc2c(ncn2COCCO)c(=O)[nH]1 [ACYCLOVIR] | 3 (≈ 13.3 µM) | 0.3 (≈ 1.33 µM) | 330 | Survivors [1]: 55%; Survivors [2]: 92%; Survivors [22]: 100%; Survivors [23]: 91%; Survivors [13]: 9%; Survivors [24]: 54%; Survivors [19]: 0%; Survivors [25]: 100%; Survivors [26]: 75%; Survivors [27]: 83% |
| O=c1[nH]c(=O)n([C@H]2C[C@H](O)[C@@H](CO)O2)cc1/C=C/Br [BRIVUDINE] | 3 (≈ 9.01 µM) | 0.003 (≈ 0.00901 µM) | 100 | Survivors [1]: 0%; Survivors [2]: 8%; Survivors [22]: 8%; Survivors [23]: 33%; Survivors [13]: 0%; Survivors [24]: 33%; Survivors [19]: 0%; Survivors [25]: 33%; Survivors [26]: 25%; Survivors [27]: 18% |
| O=C([O-])P(=O)([O-])[O-].[Na+].[Na+].[Na+] [FOSCARNET SODIUM] | 30 | 10 | 330 |  |
| O=c1[nH]c(=O)n([C@H]2C[C@H](O)[C@@H](CO)O2)cc1I [IDOXURIDINE] | 0.3 (≈ 0.847 µM) | 0.3 (≈ 0.847 µM) | 100 |  |
| Nc1ncnc2c1ncn2[C@@H]1O[C@H](CO)[C@@H](O)[C@@H]1O [VIDARABINE] | 10 (≈ 37.4 µM) | 10 (≈ 37.4 µM) | 100 |  |
